Assay results taken from ChEMBL document CHEMBL1135330, “Synthesis and evaluation of 4-hydroxyphenylacetic acid amides and 4-hydroxycinnamamides as antioxidants” (Bioorg Med Chem Lett, 2002).

Assays:
Rattus norvegicus [1] = species: Rattus norvegicus; test: Compound was tested for its inhibitory concentration against formation of lipid peroxides in rat brain homogenates by thiobarbituric acid reactive substances (TBARS) assay according to the method of Stocks.; assay type: functional
Procedure, shortened: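 Lipid peroxidation was run on rat brain homogenate (pH 7.4) supernatant after 1000 × g for 10 min. It was started with 0.02 mM FeCl2 and 0.25 mM ascorbic acid for 30 min at 37 °C and stopped with perchloric acid. After re-centrifugation, the supernatant was reacted with 0.5% TBA at 80 °C for 1 h, cooled, and read at 532 nm.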

Rattus norvegicus [2] = species: Rattus norvegicus; test: Compound was tested for its DPPH radical scavenging activity in rat brain homogenates; assay type: functional
Rattus norvegicus [3] = species: Rattus norvegicus; test: Compound was evaluated for its inhibitory concentration against [Fe2+]/AA- induced oxidative neuronal damage in primary cultured rat cortical cells; assay type: functional, cell-based
Procedure, shortened: (§1)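 Primary rat cortical cultures at 12–14 days in vitro were HBSS-washed and exposed for 2 h to Fe2+ (100 μM)/ascorbic acid (25 μM), with compound at various concentrations present during the insult. Cultures were then washed and held in MEM plus 21 mM glucose at 37 °C, 5% CO2.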

Rattus norvegicus [4] = species: Rattus norvegicus; test: Compound was evaluated for its inhibitory concentration against X/XO- induced oxidative neuronal damage in primary cultured rat cortical cells; assay type: functional, cell-based
Procedure, shortened: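 Primary rat cortical cultures at 12–14 days in vitro were washed with HBSS and exposed for 10 min to xanthine (0.5 mM)/xanthine oxidase (10 mU/mL), with compound at various concentrations present during the insult. They were then washed and kept in MEM plus 21 mM glucose at 37 °C, 5% CO2.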

Rattus norvegicus [5] = species: Rattus norvegicus; test: Compound was evaluated for its inhibitory concentration against hydrogen peroxide- induced oxidative neuronal damage in primary cultured rat cortical cells; assay type: functional, cell-based
Procedure, shortened: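 Cortical cultures from rat, 12–14 days in vitro, were HBSS-washed and exposed to H2O2 for 5 min, with compound at various concentrations present during the exposure. Cultures were then washed and kept in MEM plus 21 mM glucose at 37 °C, 95% air/5% CO2.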

Rattus norvegicus [6] = species: Rattus norvegicus; test: Neuroprotective action was estimated in terms of its inhibitory concentration against [Fe2+]/AA- induced toxicity; assay type: functional; procedure, shortened: as §1
Rattus norvegicus [7] = species: Rattus norvegicus; test: Neuroprotective action was estimated in terms of its inhibitory concentration against superoxide and hydroxyl radicals measured by the leakage of cytoplasmic enzyme lactate dehydrogenase (LDH).; assay type: functional
Rattus norvegicus [8] = species: Rattus norvegicus; test: Neuroprotective action was estimated in terms of its inhibitory concentration against superoxide and hydroxyl radicals measured by the leakage of cytoplasmic enzyme lactate dehydrogenase (LDH); found highly potent; assay type: functional

| Structure (SMILES) | IC50 (Rattus norvegicus [1]) [µM] | IC50 (Rattus norvegicus [2]) [µM] | IC50 (Rattus norvegicus [7]) [µM] | IC50 (Rattus norvegicus [8]) [µM] | IC50 (Rattus norvegicus [3]) [µM] | IC50 (Rattus norvegicus [4]) [µM] | IC50 (Rattus norvegicus [5]) [µM] | IC50 (Rattus norvegicus [6]) [µM] |
| --- | --- | --- | --- | --- | --- | --- | --- | --- |
| Cc1cc(C(C)(C)C)c(O)c(C(C)(C)C)c1 [BUTYLATED HYDROXYTOLUENE] | 4.03 |  |  |  |  |  |  |  |
| COc1cc(CC(=O)NCCCc2ccc(C)c(C)c2)ccc1O | 25.9 | 179 |  |  |  |  |  |  |
| Cc1c(C)c2c(c(C)c1O)CCC(C)(C(=O)O)O2 (stereo unspecified) [TROLOX] |  |  |  |  | 431 | 202 | 330 |  |
| Cc1ccc(CCCNC(=O)Cc2ccc(O)c(Oc3ccccc3)c2)cc1C | 32 | > 300 |  |  |  |  |  |  |
| Cc1ccc(CCCNC(=O)/C=C/c2ccc(O)c(O)c2)cc1C | 1.11 | 34.3 |  |  | 23.7 | 2.54 | 5.91 |  |
| COc1cc(/C=C/C(=O)NCCCc2ccc(C)c(C)c2)cc(OC)c1O | 3.41 | 89.1 |  |  |  |  |  | 5.4 |
| Cc1ccc(CCCNC(=O)Cc2ccc(O)c(O)c2)cc1C | 2.6 | 31 | 2.4 | 2.4 | 2.4 | 3.3 | 6.03 |  |
| COc1cc(/C=C/C(=O)NCCCc2ccc(C)c(C)c2)ccc1O | 9.94 | 82.2 |  |  |  |  |  |  |

Now from value to compound, other results behind:

| IC50 (Rattus norvegicus [1]) [µM] | IC50 (Rattus norvegicus [2]) [µM] | IC50 (Rattus norvegicus [7]) [µM] | IC50 (Rattus norvegicus [8]) [µM] | Structure (SMILES) | IC50 (Rattus norvegicus [3]) [µM] | IC50 (Rattus norvegicus [4]) [µM] | IC50 (Rattus norvegicus [5]) [µM] | IC50 (Rattus norvegicus [6]) [µM] |
| --- | --- | --- | --- | --- | --- | --- | --- | --- |
| 4.68 |  |  |  | Cc1c(C)c2c(c(C)c1O)CC[C@@](C)(CCC[C@H](C)CCC[C@H](C)CCCC(C)C)O2 [ALPHA-TOCOPHEROL] |  |  |  |  |
| 24 | 182 |  |  | CCOc1cc(CC(=O)NCCCc2ccc(C)c(C)c2)ccc1O |  |  |  |  |
| 11.8 | 50.1 |  |  | COc1cc(CC(=O)NCCCc2ccc(C)c(C)c2)cc(OC)c1O |  |  |  |  |
| 1.81 | 21.3 |  |  | Cc1ccc(CCCNC(=O)Cc2cc(O)c(O)c(O)c2)cc1C | 26.8 | 34.8 | 35 |  |
| 9.28 | 162 |  |  | CCCCOc1cc(CC(=O)NCCCc2ccc(C)c(C)c2)ccc1O |  |  |  | 4.2 |
| 19.4 | > 300 |  |  | Cc1ccc(CCCNC(=O)Cc2ccc(O)c(OC(C)C)c2)cc1C |  |  |  | 34.2 |
